Screens from PubChem.
The list is not random: actives were taken first. Their share in the collection is about 2.9%.
Kir21 block = Kir2.1 (mouse) channel inhibition; P35561; HEK293-Kir2.1, FluxOR thallium flux fluorescence; hits give low values; B-score at 10 µM; 310,000 tested, 0.85% active; AID 1672;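 active = fluorescence ratio B-score at or below minus 3 SD of library scores, with starting-brightness B-score within 2 SD, cut at about -4.2 in these data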;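 also: channel flux triggered by added potassium and thallium sulfate stimulus; B-score of peak minus minimum fluorescence over baseline after thallium stimulus; more negative B-score means stronger Kir2.1 block with less thallium influx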
TRPC6 activator = activators of mouse TRPC6 channel; HEK293-TRPC6 membrane potential dye fluorescence; hits give high values; AID 2550; Q61143; B-score at 10 µM; 310,000 tested, 0.13% active;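 active = B-score of the integrated fluorescence ratio above library mean plus 3 SD, and starting fluorescence ratio within library mean plus 5 SD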;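 also: higher score means more depolarization so channel activation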
TRPC4 agonist = activators of mouse TRPC4 channel; B-score at 10 µM; HEK293 TRPC4beta/mu-opioid, Fluo4 calcium fluorescence; hits give high values; 310,000 tested, 0.49% active;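 active = B-score above 5 SD of library B-scores, and initial fluorescence ratio not above library mean plus 5 SD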;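 also: positive B-score marks a calcium rise read as TRPC4 activation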
Target sequence (Q9QUQ5 whole entry, looked up): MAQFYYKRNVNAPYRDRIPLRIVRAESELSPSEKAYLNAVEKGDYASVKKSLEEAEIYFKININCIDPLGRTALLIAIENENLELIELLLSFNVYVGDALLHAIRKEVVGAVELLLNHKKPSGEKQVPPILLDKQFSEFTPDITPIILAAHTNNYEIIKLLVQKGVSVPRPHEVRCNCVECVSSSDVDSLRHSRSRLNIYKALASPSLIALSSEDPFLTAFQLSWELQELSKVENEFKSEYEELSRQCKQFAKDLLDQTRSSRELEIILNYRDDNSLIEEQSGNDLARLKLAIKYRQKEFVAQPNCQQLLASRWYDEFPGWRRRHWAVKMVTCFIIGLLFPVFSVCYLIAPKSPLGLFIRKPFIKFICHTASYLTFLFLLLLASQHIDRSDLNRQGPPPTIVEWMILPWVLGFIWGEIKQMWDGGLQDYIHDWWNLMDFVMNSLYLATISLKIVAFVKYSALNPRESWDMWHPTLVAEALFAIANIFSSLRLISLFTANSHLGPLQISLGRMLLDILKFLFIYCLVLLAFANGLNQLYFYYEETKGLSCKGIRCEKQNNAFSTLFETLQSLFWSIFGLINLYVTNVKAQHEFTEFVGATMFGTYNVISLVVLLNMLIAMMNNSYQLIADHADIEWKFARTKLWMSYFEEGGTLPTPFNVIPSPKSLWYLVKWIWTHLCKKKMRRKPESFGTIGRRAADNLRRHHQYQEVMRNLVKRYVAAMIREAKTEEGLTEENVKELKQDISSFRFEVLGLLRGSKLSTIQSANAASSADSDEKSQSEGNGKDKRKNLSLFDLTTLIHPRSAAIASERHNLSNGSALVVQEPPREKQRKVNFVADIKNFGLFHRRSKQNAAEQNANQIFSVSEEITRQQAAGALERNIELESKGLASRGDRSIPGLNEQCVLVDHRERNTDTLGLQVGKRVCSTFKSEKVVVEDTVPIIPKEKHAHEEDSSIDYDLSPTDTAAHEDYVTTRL
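System: HEK293 cells stably co-expressing mouse TRPC4beta and mu-opioid receptor; Schedule: Fluo4 dye loading 45 min at room temperature, 110 s recording; Detection: Fluo4 fluorescence, kinetic; Evaluation: B-scored integrated calcium fluorescence ratio; Controls: buffer (low) and maximal DAMGO (high).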
TRPC4 PAM = TRPC4 (mouse) allosteric potentiation; Q9QUQ5; HEK293 TRPC4beta/mu-opioid, DAMGO EC20, Fluo-4 Ca2+ flux; hits give high values; B-score at 10 µM; 310,000 tested, 0.42% active;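 active = B-score of calcium response area above 5 SD of library B-scores, with initial fluorescence ratio within 5 SD of library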;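 also: B-score of integrated fluorescence ratio over time as area under calcium response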
TRPC6 inhibitor = blocks the mouse TRPC6 cation channel; Q61143; HEK293-TRPC6, membrane potential dye, ACh-evoked depolarization; hits give low values; B-score at 10 µM; 310,000 tested, 1.1% active; AID 2553;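 active = B-score under library mean minus 3 SD, initial fluorescence not abnormally high, positive integrated signal ratio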;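 also: B-score derived from integrated fluorescence ratio over the kinetic read; more negative B-score means stronger inhibition of depolarization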
TRPC4 block = TRPC4 (mouse) channel inhibition | HEK293 TRPC4beta/mu-opioid, DAMGO-evoked Fluo4 calcium flux; hits give low values | B-score at 10 µM | 300,000 tested, 0.39% active | AID 2247;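 active = B-score over 3 SD under the library average, no early fluorescence shift, positive overall ratio signal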
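Assay system – HEK293 line stably carrying TRPC4beta and mu-opioid receptor · Doses – single dose · Detection – Fluo4 calcium-dye fluorescence, kinetic read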
TRPC4 spec 2 = mouse TRPC4 off-target activity of TRPC6 inhibitors, second screen; shares compounds with TRPC6 inhibitor; HEK293 TRPC4/MOR, membrane potential dye fluorescence; channel activated by saturating DAMGO dose; inhibition, % at 10 µM; 920 tested, 42% active; AID 2776;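 active = compounds whose fluorescence signal differed from control wells by over 3 SD, either direction, in both duplicate plates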
TRPC4 spec = tests whether TRPC6 inhibitors also affect mouse TRPC4; shares compounds with TRPC6 inhibitor; 920 tested, 61% active; activity change, negative = inhibition, % at 10 µM; AID 2777; HEK293 TRPC4/mu-opioid, membrane potential fluorescence;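 active = rise or fall in signal beyond 3 SD of buffer-only wells in both replicate plates, either sign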;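 also: integrated kinetic ratio of fluorescence range over baseline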
HEK293 MPD ctr 2-1 = second counter-screen for TRPC6 inhibitors: parental HEK293 cells; shares compounds with TRPC6 inhibitor; parental HEK293 membrane potential dye fluorescence; maximal acetylcholine challenge after compound addition; signal change vs control, % at 10 µM; 920 tested, 31% active; AID 2779;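 active = membrane potential signal moving either way by over 3 SD of the maximum-effect control, in both duplicate plates, meaning non-specific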
HEK293 MPD ctr-1 = parental HEK293 nonspecific activity of TRPC6 inhibitors; shares compounds with TRPC6 inhibitor; parental HEK293 membrane potential dye fluorescence; membrane potential signal change, % at 10 µM; 920 tested, 60% active; AID 2780;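 active = membrane potential signal shifting up or down by more than 3 SD of buffer-only wells, on both duplicate plates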
HEK293 MPD ctr-2 = parental HEK293 nonspecific activity of TRPC6 modulators | shares compounds with TRPC6 inhibitor | membrane potential dye fluorescence | membrane potential signal change, % at 10 µM | 2,400 tested, 51% active;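 active = membrane potential signal moves up or down beyond 5 SD from buffer-only wells, on both duplicate plates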
HEK293 MPD ctr 2-2 = parental HEK293 nonspecific activity of TRPC6 modulators, second screen | inhibition, % at 10 µM | shares compounds with TRPC6 inhibitor | AID 488926 | membrane potential dye fluorescence; after compound, maximal acetylcholine stimulation | 2,400 tested, 14% active;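 active = membrane potential signal drops by more than 5 SD from the mean control signal, in both duplicate plates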;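 also: plate controls were acetylcholine ECmax control wells for no effect and buffer only wells for full effect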
TRPC4 ctr mod = selectivity of TRPC6 modulators against mouse TRPC4 | percent change from control (negative = decrease, positive = increase), % at 10 µM | AID 488927 | shares compounds with TRPC6 inhibitor | HEK293 TRPC4/mu-opioid, membrane potential fluorescence | 2,400 tested, 69% active;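 active = membrane potential signal moved up or down beyond 5 SD of buffer control wells, in both duplicate plates, actives on both sides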;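 also: plate controls were assay buffer wells for no effect and DAMGO maximal-effect wells for full effect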
TRPC4 ctr inh 2 = second check of whether TRPC6 modulators also affect mouse TRPC4; shares compounds with TRPC6 inhibitor; HEK293 TRPC4/mu-opioid, membrane potential dye fluorescence; stimulated with maximal-effect DAMGO; inhibition, % at 10 µM; 2,400 tested, 55% active; AID 488928;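 active = drop in membrane potential signal beyond 5 SD of the control wells in both duplicate plates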;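 also: TRPC4 counter screen for TRPC6 hits run under conditions tuned for TRPC6 not TRPC4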
TRPC6 block conf = confirmation of mouse TRPC6 inhibitors; HEK293-TRPC6, membrane potential dye, ACh-evoked depolarization; 3,300 tested, 43% active; shares compounds with TRPC6 inhibitor; inhibition, % at 10 µM;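 active = fluorescence ratio falls more than 5 SD below the full-stimulation control mean, in both duplicate runs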;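 also: integrated fluorescence ratio of peak minus minimum over baseline after agonist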
TRPC6 act confirm = mouse TRPC6 activator confirmation | shares compounds with TRPC6 inhibitor | activation, % at 10 µM | HEK293-TRPC6 membrane potential dye fluorescence, FDSS | 2,800 tested, 11% active;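 active = ratio signal rise beyond 5 SD above unstimulated control wells' mean, seen in both duplicate runs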;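 also: plate controls were buffer EC0 wells for no effect and acetylcholine ECmax response for full effect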
An asterisk follows results filed as active; i = inactive; . = not tested or not shown.

SMILES	Kir21 block	TRPC6 activator	TRPC4 agonist	TRPC4 PAM	TRPC6 inhibitor	TRPC4 block	HEK293 MPD ctr-2	HEK293 MPD ctr 2-2	TRPC4 ctr mod	TRPC4 ctr inh 2	TRPC6 block conf	TRPC6 act confirm	others
CC(C)NC(=O)CCc1nc2cccnc2n1-c1ccccc1	0.79	i	i	i	-5.9*	i	i	i	i	i	i	i
CCN(CC)CCNC(=O)c1cn(CC)c2ccc(S(=O)(=O)N3CCOCC3)cc2c1=O	0.62	i	i	i	i	i	.	.	.	.	.	.
Cc1c(CN(C)C)c2c(n1Cc1ccccc1)C(=O)c1ccccc1-2	-0.94	i	i	i	-7*	-6*	-174%*	i	-33%*	78%*	44%*	i
Clc1ccc2c(NCc3ccccc3)ccnc2c1	-0.42	i	i	i	-5.5*	i	-98%*	i	-23%*	78%*	38%*	i
OCC(Cc1ccccc1)Nc1c2ccccc2nc2ccccc12 (centres undefined)	-8.6*	i	i	i	-9*	i	i	i	-88%*	70%*	54%*	i
CCN(CC)c1ccc(/C=N/Nc2nc3ccccc3[nH]2)c(O)c1	0.09	i	i	i	-5.9*	i	i	i	-29%*	71%*	i	i
CN(C)CCOC1c2ccccc2C=Cc2ccccc21	-0.5	i	i	i	-5.5*	i	124%*	84%*	22%*	42%*	68%*	.
CN1CCN(C(CNC(=O)C(=O)Nc2ccc3c(c2)OCO3)c2ccc(F)cc2)CC1 (centres undefined)	-2.2	i	i	i	-6*	i	100%*	i	12%*	i	39%*	i
CCc1ccc2c(c1)C1(NN=C(c3ccc(C)cc3)S1)C(=O)N2 (centres undefined)	2.7	i	i	i	i	i	.	.	.	.	.	.
COCC(=O)Nc1ccccc1-c1ccccc1	1.2	i	i	i	i	i	.	.	.	.	.	.
CC(C)C(=O)Nc1c2c(nn1-c1ccc([N+](=O)[O-])cc1)CS(=O)(=O)C2	0.74	i	i	i	i	i	.	.	.	.	.	.
CC(C)CCN1C(=O)CCC1(C)C(=O)NC1CCCCCC1 (centres undefined)	0.89	i	i	i	-5.8*	i	128%*	i	26%*	i	i	.
O=C(CSc1ccc(-c2ccc(F)cc2)nn1)N1CCCc2ccccc21	-0.01	i	i	i	i	i	.	.	.	.	.	.
O=C(COc1ccc2ccccc2c1CN1CCOCC1)N1CCc2ccccc21	0.01	i	i	i	-7.2*	i	.	.	.	.	88%*	i	TRPC4 spec 2=26%*;TRPC4 spec=i;HEK293 MPD ctr 2-1=i;HEK293 MPD ctr-1=1.3%*
CCOc1cc(S(=O)(=O)N2CCN(C(=O)c3ccco3)CC2)ccc1F	-0.05	i	i	22*	-5.7*	i	i	i	42%*	i	38%*	.
COc1cccc(OCC(=O)NNC(=O)c2cccs2)c1	0.24	i	i	i	i	i	.	.	.	.	.	.
CCOc1ccc(S(=O)(=O)N(CC(=O)N/N=C/c2ccc(-c3ccc([N+](=O)[O-])cc3)o2)c2ccccc2)cc1	-0.18	i	i	i	-5.1*	i	i	i	i	i	i	.
C=CCNC(=O)N1CCc2[nH]c3ccc(F)cc3c2C1	1.9	i	i	i	-6.2*	i	240%*	i	18%*	i	82%*	.
CC(C)c1ccc2c(c1)CCC1C(C)(CN)CCCC21C (centres undefined)	-6.1*	i	i	i	-6.4*	i	-82%*	i	-12%*	81%*	58%*	i
Cc1ccccc1Nc1c(-c2ccncc2)nc2ccc(Cl)cn12	2.9	i	i	i	-5.8*	i	i	i	-16%*	70%*	i	i
N#CC1=C(SCC(=O)NCc2ccccc2)NC(=O)CC1c1ccco1 (centres undefined)	0.74	i	i	i	i	i	.	.	.	.	.	.
OCc1nc2ccccc2n1CCCCOc1ccccc1	-0.4	i	i	i	i	i	.	.	.	.	.	.
CCOC(=O)Cn1c(=N)n(CCOc2ccc3ccccc3c2)c2ccccc21	-11*	i	i	i	-5.3*	i	i	i	i	70%*	40%*	i
CN(c1ccccc1)P(=O)(N(C)c1ccccc1)N(C)c1ccccc1	-5.5*	i	i	i	-9.5*	i	.	.	.	.	66%*	.	TRPC4 spec 2=i;TRPC4 spec=29%*;HEK293 MPD ctr 2-1=i;HEK293 MPD ctr-1=15%*
COc1ccc(C(=O)N/N=C(\C)CC(=O)Nc2ccc(N(C)C)cc2)c(OC)c1	0.01	i	i	i	i	i	.	.	.	.	.	.
CCCC(O)(CCN1CCOCC1)c1ccc(Cl)cc1 (centres undefined)	0.01	i	i	i	i	i	.	.	.	.	.	.
